In ChEMBL document CHEMBL1154975, “Selective inducible microsomal prostaglandin E(2) synthase-1 (mPGES-1) inhibitors derived from an oxicam template” (Bioorg Med Chem Lett, 2010):
pIC50: −log10 of the molar value.

Target: T1, Prostaglandin E synthase (Homo sapiens, UniProt O14684)
T1 sequence (O14684 whole entry): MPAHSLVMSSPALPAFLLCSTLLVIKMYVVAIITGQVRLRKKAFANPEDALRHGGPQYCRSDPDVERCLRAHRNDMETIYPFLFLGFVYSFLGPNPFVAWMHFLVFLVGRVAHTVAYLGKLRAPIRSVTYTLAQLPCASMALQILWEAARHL
Experiment: Inhibition of human mPGES1 in IL1-beta treated human FF cells assessed as blockade of PGH2 to PGE2 conversion after 50 mins by ELISA
Format: cell-based
How it was run: (§1)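 Human fetal fibroblasts in DMEM/15% FBS at 37 °C, 5% CO2; after 20–24 h, stimulated 20–24 h with 1 ng/mL IL-1β, washed, compound 50 min in serum-free DMEM, then 10 µM arachidonic acid 10 min. PGE2 by ELISA. For PGF2α, SnCl2 added after compound for 10 min before arachidonic acid. IC50 from duplicate data.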

Q: With Cc1ccc(-c2ccc(NC(=O)C3=C(O)c4ccccc4S(=O)(=O)N3)cc2)cc1C as the molecule, how does the pIC50 read?
A: > 6.12

Q: With COc1ccc2c(c1)C(O)=C(C(=O)Nc1ccc(-c3ccc(Cl)c(Cl)c3)cc1)NS2(=O)=O as the molecule, how does the pIC50 read?
A: 5.89

Q: With O=C(Nc1ccc(-c2ccc(Cl)c(Cl)c2)nc1)C1=C(O)c2ccccc2S(=O)(=O)N1 as the molecule, how does the pIC50 read?
A: 6.16

Q: With O=C(Nc1ccc(-c2cccc(Cl)c2Cl)cc1)C1=C(O)c2ccccc2S(=O)(=O)N1 as the molecule, how does the pIC50 read?
A: > 6.04

Q: With O=C(Nc1ccc(-c2ccccc2)cc1)C1=C(O)c2ccccc2S(=O)(=O)N1 as the molecule, how does the pIC50 read?
A: 5.17

Q: With O=C(CNS(=O)(=O)c1ccccc1C(=O)O)Nc1ccc(-c2ccc(Cl)c(Cl)c2)cc1 as the molecule, how does the pIC50 read?
A: 4.42

Test system: not listed separately
Experiment: Inhibition of rat mPGES1

Q: With CC(C)c1ccc2c(c1)c(SC(C)(C)C)c(CC(C)(C)C(=O)O)n2Cc1ccc(Cl)cc1 as the molecule, how does the pIC50 read?
A: 5.49

Target: T2, Prostaglandin G/H synthase 2 (Homo sapiens, UniProt P35354)
T2 sequence (P35354 whole entry): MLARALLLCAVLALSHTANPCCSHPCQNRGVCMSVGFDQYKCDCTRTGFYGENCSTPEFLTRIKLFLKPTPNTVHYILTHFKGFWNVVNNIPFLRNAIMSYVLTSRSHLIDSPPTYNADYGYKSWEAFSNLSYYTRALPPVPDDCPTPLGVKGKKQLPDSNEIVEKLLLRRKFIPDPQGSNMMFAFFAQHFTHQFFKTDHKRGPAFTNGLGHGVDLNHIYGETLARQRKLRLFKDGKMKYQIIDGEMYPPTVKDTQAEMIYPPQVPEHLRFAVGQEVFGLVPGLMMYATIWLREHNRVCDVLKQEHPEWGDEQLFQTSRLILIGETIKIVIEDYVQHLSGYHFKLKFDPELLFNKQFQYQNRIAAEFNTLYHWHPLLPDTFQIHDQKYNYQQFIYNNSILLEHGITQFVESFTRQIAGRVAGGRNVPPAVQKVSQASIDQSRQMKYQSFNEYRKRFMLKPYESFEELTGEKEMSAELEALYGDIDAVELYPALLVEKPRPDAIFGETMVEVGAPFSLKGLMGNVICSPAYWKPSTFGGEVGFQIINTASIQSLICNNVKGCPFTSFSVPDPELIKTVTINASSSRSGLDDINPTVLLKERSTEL
Experiment: Inhibition of human COX2 in IL1-beta treated human FF cells assessed as blockade of SnCl2-mediated PGH2 to PGF2alpha conversion after 50 mins by ELISA
Format: cell-based
How it was run: as §1

Q: With Cc1ccc(-c2ccc(NC(=O)C3=C(O)c4ccccc4S(=O)(=O)N3)cc2)cc1C as the molecule, how does the pIC50 read?
A: < 4.24

Q: With COc1ccc2c(c1)C(O)=C(C(=O)Nc1ccc(-c3ccc(Cl)c(Cl)c3)cc1)NS2(=O)=O as the molecule, how does the pIC50 read?
A: < 4.00

Q: With O=C(Nc1ccc(-c2ccc(Cl)c(Cl)c2)nc1)C1=C(O)c2ccccc2S(=O)(=O)N1 as the molecule, how does the pIC50 read?
A: 4.47

Q: With O=C(Nc1ccc(-c2cccc(Cl)c2Cl)cc1)C1=C(O)c2ccccc2S(=O)(=O)N1 as the molecule, how does the pIC50 read?
A: 4.35

Q: With O=C(Nc1ccc(-c2ccccc2)cc1)C1=C(O)c2ccccc2S(=O)(=O)N1 as the molecule, how does the pIC50 read?
A: 4.03

Q: With O=C(CNS(=O)(=O)c1ccccc1C(=O)O)Nc1ccc(-c2ccc(Cl)c(Cl)c2)cc1 as the molecule, how does the pIC50 read?
A: < 4.00

Target: T1, Prostaglandin E synthase
Experiment: Inhibition of human mPGES1 assessed as PGE2 level after 41 sec by ELISA
How it was run: (§2)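 Enzyme in 100 mM potassium phosphate pH 6.2 with 2.5 mM glutathione, compound added in DMSO. Reaction started with PGH2 (final 2 µM), stopped with 2.5 mM FeCl2, diluted 120-fold into ELISA buffer. PGE2 by ELISA against a standard curve. % control set between reference-inhibited and enzyme-only controls; IC50 by 4-parameter log fit of duplicate data.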

Q: With N#Cc1ccc(-c2ccc(NC(=O)C3=C(O)c4ccccc4S(=O)(=O)N3)cc2)cc1 as the molecule, how does the pIC50 read?
A: 5.40

Q: With O=C(Nc1ccc(-c2ccc(Cl)c(Cl)c2)cc1)C1=C(O)c2ccc(O)cc2S(=O)(=O)N1 as the molecule, how does the pIC50 read?
A: 6.74

Q: With O=C(CNS(=O)(=O)c1ccccc1CO)Nc1ccc(-c2ccc(Cl)c(Cl)c2)cc1 as the molecule, how does the pIC50 read?
A: 4.53

Q: With O=C(Nc1ccc(-c2ccc(Cl)nc2)cc1)C1=C(O)c2ccccc2S(=O)(=O)N1 as the molecule, how does the pIC50 read?
A: 4.90

Q: With O=C(Nc1ccc(-c2ccc(Cl)cc2Cl)cn1)C1=C(O)c2ccccc2S(=O)(=O)N1 as the molecule, how does the pIC50 read?
A: 4.93

Q: With COc1ccc2c(c1)S(=O)(=O)NC(C(=O)Nc1ccc(-c3ccc(Cl)c(Cl)c3)cc1)=C2O as the molecule, how does the pIC50 read?
A: 5.52

Q: With COc1ccc(-c2ccc(NC(=O)C3=C(O)c4ccccc4S(=O)(=O)N3)cc2)cc1OC as the molecule, how does the pIC50 read?
A: 4.49

Q: With Cc1ccc(-c2ccc(NC(=O)C3=C(O)c4ccccc4S(=O)(=O)N3)cc2)cc1C as the molecule, how does the pIC50 read?
A: > 7.59

Q: With COc1ccc2c(c1)C(O)=C(C(=O)Nc1ccc(-c3ccc(Cl)c(Cl)c3)cc1)NS2(=O)=O as the molecule, how does the pIC50 read?
A: 6.16

Q: With O=C(Nc1ccc(-c2ccc(Cl)c(Cl)c2)nc1)C1=C(O)c2ccccc2S(=O)(=O)N1 as the molecule, how does the pIC50 read?
A: 6.80

Q: With O=C(Nc1ccc(-c2cccc(Cl)c2Cl)cc1)C1=C(O)c2ccccc2S(=O)(=O)N1 as the molecule, how does the pIC50 read?
A: 7.42

Q: With O=C(Nc1ccc(-c2ccc(Cl)c(Cl)c2)cn1)C1=C(O)c2ccccc2S(=O)(=O)N1 as the molecule, how does the pIC50 read?
A: 4.18

Q: With O=C(Nc1ccc(-c2ccccc2)cc1)C1=C(O)c2ccccc2S(=O)(=O)N1 as the molecule, how does the pIC50 read?
A: 5.50

Q: With O=C(CNS(=O)(=O)c1ccccc1C(=O)O)Nc1ccc(-c2ccc(Cl)c(Cl)c2)cc1 as the molecule, how does the pIC50 read?
A: 5.24

Target: T1, Prostaglandin E synthase
Experiment: Inhibition of mPGES1
How it was run: as §2

Q: With Fc1cccc(Cl)c1-c1nc(-c2ccc(C#Cc3ccc(C(F)(F)F)cc3)nc2)c(Br)[nH]1 as the molecule, how does the pIC50 read?
A: 9.10
